From ChEMBL document CHEMBL5647697, “Akt inhibition synergizes with polycomb repressive complex 2 inhibition in the treatment of multiple myeloma” (2019)
Active and inactive are the calls of the source. The calls are words filed in the database; no cut-off is given here.

Experiments:
NCI-H929 [1] = test: Cytotoxicity against human NCI-H929 cells assessed as reduction in cell viability at 0.3125 to 10 micromol/L after 48 hrs by MTS assay; assay type: functional, cell-based; details: dose 0.3125-10 µmol/L
Procedure, shortened: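 Seven myeloma lines (MM.1S, H929, OPM2/BTZ among them) exposed to TAS-117 at increasing concentrations up to 10 μmol/L for 48 h. Viability read by MTS against an untreated control; mean ± SD of triplicates.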

MM1.S [2] = test: Downregulation of EZH2 mRNA expression in human MM1.S cells at 0.3 to 3 micromol/L after 24 hrs by qRT-PCR analysis; assay type: functional, cell-based; details: dose 0.3-3 µmol/L
Procedure, shortened: (§1)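 MM.1S and H929 cells given TAS-117 at the indicated doses for 24 h. mRNA measured by RT-qPCR, fold change after normalization to GAPDH; SD of triplicates; significance versus untreated control.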

OPM-2/BTZ [3] = test: Downregulation of EZH2 mRNA expression in human OPM-2/BTZ cells at 3 micromol/L after 24 hrs by qRT-PCR analysis; assay type: functional, cell-based; details: dose 3.0 µmol/L
MM1.S [4] = test: Upregulation of H3K27me3 protein expression in human MM1.S cells at 0.3 to 5 micromol/L for 6 to 48 hrs by Western blot analysis; assay type: functional, cell-based; details: dose 0.3-5 µmol/L, time 6-48 hrs
Procedure, shortened: (§2)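 H3K27me3 was detected by immunoblot in MM.1S and H929 cells. Cells were given graded TAS-117 for 48 h, or 5 μmol/L for the indicated times. Signal is quantified relative to the H3 loading control.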

NCI-H929 [5] = test: Upregulation of H3K27me3 protein expression in human NCI-H929 cells at 0.3 to 5 micromol/L for 6 to 48 hrs by Western blot analysis; assay type: functional, cell-based; details: dose 0.3-5 µmol/L, time 6-48 hrs; procedure, shortened: as §2
OPM-2/BTZ [6] = test: Downregulation of cyclin D1 protein expression in human OPM-2/BTZ cells incubated at 0.3 to 3 micromol/L for 48 hrs by Western blot analysis; assay type: functional, cell-based; details: dose 0.3-3 µmol/L
NCI-H929 [7] = test: Upregulation of p27 protein expression in human NCI-H929 cells incubated at 0.3 to 3 micromol/L for 48 hrs by Western blot analysis; assay type: functional, cell-based; details: dose 0.3-3 µmol/L
NCI-H929 [8] = test: Downregulation of E2F1 mRNA expression in human NCI-H929 cells incubated at 0.3 to 3 micromol/L for 24 hrs by qRT-PCR analysis; assay type: functional, cell-based; details: dose 0.3-3 µmol/L; procedure, shortened: as §1
OPM-2/BTZ [9] = test: Downregulation of E2F1 protein expression in human OPM-2/BTZ cells incubated at 0.3 to 3 micromol/L for 48 hrs by Western blot analysis; assay type: functional, cell-based; details: dose 0.3-3 µmol/L
MM1.S [10] = test: Downregulation of CDK1 protein expression in human MM1.S cells incubated at 0.3 to 3 micromol/L for 48 hrs by Western blot analysis; assay type: functional, cell-based; details: dose 0.3-3 µmol/L
Procedure, shortened: (§3)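 MM.1S and H929 cells given TAS-117 at the indicated doses for 48 h. Protein levels assessed by immunoblot.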

MM1.S [11] = test: Upregulation of p27 protein expression in human MM1.S cells incubated at 0.3 to 3 micromol/L for 48 hrs by Western blot analysis; assay type: functional, cell-based; details: dose 0.3-3 µmol/L
NCI-H929 [12] = test: Downregulation of cyclin D1 protein expression in human NCI-H929 cells incubated at 0.3 to 3 micromol/L for 48 hrs by Western blot analysis; assay type: functional, cell-based; details: dose 0.3-3 µmol/L; procedure, shortened: as §3
MM1.S [13] = test: Synergistic activity against human MM.1S cells assessed as combination index […] at 0.25 uM incubated for 48 hrs by MTT assay; assay type: functional
Procedure, shortened: (§4)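 Cells were exposed to the EZH2/EZH1 inhibitor (UNC1999 or GSK126) for 72 h in total, with the Akt inhibitor added for the last 48 h. Viability was read by MTS assay relative to untreated control cells, in triplicate. The combination index for each dose pair came from isobologram analysis.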

MM1.S [14] = test: (§5) Synergistic activity against human MM.1S cells assessed as combination index […] at 0.125 uM incubated for 48 hrs by […]; assay type: functional; procedure, shortened: as §4
MM1.S [15] = test: as §5; assay type: functional; procedure, shortened: as §4; remark: listed apart in the source
MM1.S [16] = test: Synergistic activity against human MM.1S cells assessed as combination index […] at 0.5 uM incubated for 48 hrs by […]; assay type: functional; procedure, shortened: as §4
NCI-H929 [17] = test: Synergistic activity against human NCI-H929 cells assessed as combination index […] in presence of 5 uM GSK126 […] compound addition at 0.5 uM incubated for 48 hrs by […]; assay type: functional; procedure, shortened: as §4
OPM-2/BTZ [18] = test: Synergistic activity against human OPM-2/BTZ cells assessed as combination index preincubated in presence of 5 uM GSK126 for 72 hrs followed by compound addition at 0.5 uM incubated for 48 hrs by MTT assay; assay type: functional
OPM-2 [19] = test: Synergistic activity against human OPM-2 cells assessed as combination index preincubated in presence of 1.25 uM GSK126 for 72 hrs followed by compound addition at 2.5 uM incubated for 48 hrs by MTT assay; assay type: functional
OPM-2 [20] = test: Synergistic activity against human OPM-2 cells assessed as combination index preincubated in presence of 1.25 uM GSK126 for 72 hrs followed by compound addition at 5 uM incubated for 48 hrs by MTT assay; assay type: functional
MM1.S [21] = test: Induction of apoptosis in human MM1.S cells assessed as viable cells preincubated in presence of 5 micromol/L UNC1999 for 48 hrs followed by compound addition at 2 micromol/L incubated for 12 hrs by annexin V/PI staining based flow cytometry (reference value: 88.2%); assay type: functional; details: dose 2 µmol/L, at 2 µM
MM1.S [22] = test: Cytotoxicity against human MM1.S cells transduced with EZH1 assessed as enhanced sensitivity at 0.156 to 2.5 micromol/L 48 hrs by MTS assay; assay type: functional, cell-based; details: dose 0.156-2.5 µmol/L
Procedure, shortened: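 MM.1S or H929 cells transduced with lentiviral shRNA against EZH1 or against luciferase (shLuc control), then given TAS-117 at the indicated doses for 48 h. Viability by MTS relative to untreated control; mean ± SD of triplicates; compared with shLuc.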

MM1.S [23] = test: Upregulation of BIM mRNA expression in human MM1.S cells at 1 micromol/L after 24 hrs by qRT-PCR analysis; assay type: functional, cell-based; details: dose 1.0 µmol/L
MM1.S [24] = test: Upregulation of FOXO3 […] expression in human MM1.S cells assessed as enhanced nuclear accumulation at 1 micromol/L after 24 hrs by immunofluorescence staining; assay type: functional, cell-based; details: dose 1.0 µmol/L
MM1.S [25] = test: Upregulation of FOXO4 […] expression in human MM1.S cells assessed as enhanced nuclear accumulation at 1 micromol/L after 24 hrs by immunofluorescence staining; assay type: functional, cell-based; details: dose 1.0 µmol/L
OPM-2 [26] = test: Synergistic activity against human OPM-2 cells assessed as combination index preincubated in presence of 2.5 uM UNC1999 for 72 hrs followed by compound addition at 1.25 uM incubated for 48 hrs by MTT assay; assay type: functional
OPM-2/BTZ [27] = test: Upregulation of EZH1 mRNA expression in human OPM-2/BTZ cells at 0.03 to 3 micromol/L after 6 to 48 hrs by qRT-PCR analysis; details: dose 0.03-3 µmol/L, time 6-48 hrs
NCI-H929 [28] = test: Downregulation of E2F1 protein expression in human NCI-H929 cells incubated at 0.3 to 3 micromol/L for 48 hrs by Western blot analysis; details: dose 0.3-3 µmol/L
OPM-2 [29] = test: Synergistic activity against human OPM-2 cells assessed as combination index preincubated in presence of 5 uM UNC1999 for 72 hrs followed by compound addition at 2.5 uM incubated for 48 hrs by MTS assay

C[C@]1(O)C[C@@](N)(c2ccc(-c3nc4n(c3-c3ccccc3)COc3ccncc3-4)cc2)C1 [PIFUSERTIB]
Activity (NCI-H929 [1]): Active | Activity (MM1.S [2]): Active | Activity (OPM-2/BTZ [3]): Active | Activity (MM1.S [4]): Active | Activity (NCI-H929 [5]): Active | Activity (OPM-2/BTZ [6]): Active | Activity (NCI-H929 [7]): Active | Activity (NCI-H929 [8]): Active | Activity (OPM-2/BTZ [9]): Active | Activity (MM1.S [10]): Active | Activity (MM1.S [11]): Active | Activity (NCI-H929 [12]): Active | CI (MM1.S [13]): 0.307 | CI (MM1.S [14]): 0.27 | CI (MM1.S [15]): 1.08 | CI (MM1.S [16]): 0.889 | CI (NCI-H929 [17]): 7.883 | CI (OPM-2/BTZ [18]): 1.112 | CI (OPM-2 [19]): 2.465 | CI (OPM-2 [20]): 11.425 | Activity (MM1.S [21]): 33% | Activity (MM1.S [22]): Active | Activity (MM1.S [23]): Active | Activity (MM1.S [24]): Active | Activity (MM1.S [25]): Active | CI (OPM-2 [26]): 2.53 | Activity (OPM-2/BTZ [27]): Dose-Dependent Effect | Activity (NCI-H929 [28]): Active | CI (OPM-2 [29]): 5.53
